Laboratory results from ChEMBL document CHEMBL2384926, “Asperterrestide A, a cytotoxic cyclic tetrapeptide from the marine-derived fungus Aspergillus terreus SCSGAF0162” (J Nat Prod, 2013).

Columns and labels:
[1] = system: Influenza A virus; test: Antiviral activity against Influenza A virus A/Hong Kong/8/68(H3N2) infected in dog MDCK cells after 3 days by CPE assay; type: functional, organism-based; conditions: 72 h
In short: (§1)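 Cytopathic effect (CPE) assay measuring inhibition of virus replication in MDCK cells. Strains were A/WSN/33 (H1N1, M2-resistant) and A/Hong Kong/8/68 (H3N2, M2-sensitive). Ribavirin served as the positive control. Values reported as IC50.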

[2] = system: U-937; test: Cytotoxicity against human U937 cells by MTT assay; type: functional, cell-based
In short: (§2)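 MTT assay on the human tumour lines U937 (leukemic monocyte lymphoma), K562 (erythroid leukemia), BGC-823 (gastric carcinoma), MOLT-4 (acute lymphoblastic leukemia), MCF-7 (breast adenocarcinoma) and A549 (lung carcinoma). Taxol served as the positive control. Values reported as IC50.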

[3] = system: MOLT-4; test: Cytotoxicity against human MOLT4 cells by MTT assay; type: functional, cell-based; in short: as §2
[4] = system: Influenza A virus; test: Antiviral activity against Influenza A virus (A/WSN/1933(H1N1)) infected in dog MDCK cells after 3 days by CPE assay; type: functional, organism-based; conditions: 72 h; in short: as §1
[5] = system: K562; test: Cytotoxicity against human K562 cells by MTT assay; type: functional, cell-based; in short: as §2
[6] = system: BGC-823; test: Cytotoxicity against human BGC823 cells by MTT assay; type: functional, cell-based; in short: as §2

| SMILES | IC50 [1] [µM] | IC50 [2] [µM] | IC50 [3] [µM] | IC50 [4] [µM] | IC50 [5] [µM] | IC50 [6] [µM] |
| --- | --- | --- | --- | --- | --- | --- |
| CC[C@@H](C)[C@H]1NC(=O)[C@@H](C)NC(=O)c2ccccc2NC(=O)[C@@H]([C@@H](O)c2ccccc2)N(C)C1=O | 8.1 | 6.4 | 6.2 | 15 | – | – |
| CC(=O)O[C@H]1C(=O)[C@@]2(C)[C@H]([C@H](OC(=O)c3ccccc3)[C@]3(O)C[C@H](OC(=O)[C@H](O)[C@@H](NC(=O)c4ccccc4)c4ccccc4)C(C)=C1C3(C)C)[C@]1(OC(C)=O)CO[C@@H]1C[C@@H]2O [PACLITAXEL] | – | 0.0019 | 0.0018 | – | 0.0049 | 0.0035 |
| NC(=O)c1ncn([C@@H]2O[C@H](CO)[C@@H](O)[C@H]2O)n1 [RIBAVIRIN] | 0.41 | – | – | 20.2 | – | – |
